Data as given in ChEMBL document CHEMBL1154085, “Diamine-based human histamine H3 receptor antagonists: (4-aminobutyn-1-yl)benzylamines” (Eur J Med Chem, 2009).
Calls of active or inactive are those of the source. The rule behind the calls is not given here.

Key:
Histamine H3 receptor [1] = biological target: T1, Histamine H3 receptor (Homo sapiens, UniProt Q9Y5N1); test: Displacement of [3H]N-alpha-methylhistamine from human histamine H3 receptor expressed in SK-N-MC cells; format: cell-based
In short: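 Membranes prepared from SK-N-MC cells expressing human H3 receptor, homogenized in 50 mM Tris/5 mM EDTA, pH 7.4. Incubated with 0.8 nM [3H]-N-alpha-methylhistamine ± compound, 60 min, 25 °C. Filtration over polyethylenimine-treated glass fiber filters with four ice-cold washes. Nonspecific binding defined with 10 µM histamine.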

Histamine H3 receptor [2] = biological target: T1, Histamine H3 receptor; test: Antagonist activity at human histamine H3 receptor expressed in SK-N-MC cells assessed as inhibition of forskolin-stimulated cAMP accumulation treated 10 min before histamine challenge; format: functional, cell-based; details: read-out: pA2 (converted)
In short: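 SK-N-MC sublines stably carrying human H3 receptor plus a beta-galactosidase reporter driven by multiple cAMP responsive elements. Antagonist added 10 min before histamine; forskolin (5 µM final) 5 min after histamine; 6 h at 37 °C. Lysis, then chlorophenol red beta-D-galactopyranoside substrate, absorbance 570 nm. pA2 from Schild regression of rightward shifts in histamine curves; mean of at least three determinations.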

Rattus norvegicus [3] = test: Ex vivo histamine H3 receptor occupancy in rat striatum at 30 mg/kg, po after 1 hr; format: functional
In short: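 Ex vivo autoradiography in rat striatum, coronal sections, using [3H]-R-alpha-methylhistamine as radioligand. Oral dosing at 0.1, 0.3, 1, 3, 10 or 30 mg/kg; brains taken 1 h post-dose to measure H3 receptor occupancy.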

Histamine H3 receptor [4] = biological target: T2, Histamine H3 receptor (Rattus norvegicus, UniProt Q9QYN8); test: Displacement of [3H]N-alpha-methylhistamine from rat histamine H3 receptor expressed in SK-N-MC cells; format: cell-based
In short: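 Membranes from homogenized SK-N-MC cells expressing the rat H3 receptor, in 50 mM Tris/5 mM EDTA pH 7.4. Incubated with 0.8 nM [3H]-Nα-methylhistamine ± compound for 60 min at 25 °C, then filtered and washed with ice-cold buffer. Nonspecific binding was defined with 10 μM histamine.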

Histamine H1 receptor = Histamine H1 receptor (Homo sapiens, UniProt P35367); test: Displacement of […] from histamine H1 receptor expressed in SK-N-MC cells; format: cell-based
Histamine H4 receptor = Histamine H4 receptor (Homo sapiens, UniProt Q9H3N8); test: Displacement of […] from histamine H4 receptor expressed in SK-N-MC cells; format: cell-based
hERG (KCNH2) [5] = biological target: T3, hERG (KCNH2) (Homo sapiens, UniProt Q12809); test: Inhibition of human ERG at 10 uM; details: read-out: Activity
hERG (KCNH2) [6] = biological target: T3, hERG (KCNH2); test: Inhibition of human ERG at 3 uM; details: read-out: Activity
Cytochrome P450 1A2 = biological target: T4, Cytochrome P450 1A2 (Homo sapiens, UniProt P05177); test: Inhibition of CPY1A2 at >40 uM
T4 sequence (P05177 whole entry): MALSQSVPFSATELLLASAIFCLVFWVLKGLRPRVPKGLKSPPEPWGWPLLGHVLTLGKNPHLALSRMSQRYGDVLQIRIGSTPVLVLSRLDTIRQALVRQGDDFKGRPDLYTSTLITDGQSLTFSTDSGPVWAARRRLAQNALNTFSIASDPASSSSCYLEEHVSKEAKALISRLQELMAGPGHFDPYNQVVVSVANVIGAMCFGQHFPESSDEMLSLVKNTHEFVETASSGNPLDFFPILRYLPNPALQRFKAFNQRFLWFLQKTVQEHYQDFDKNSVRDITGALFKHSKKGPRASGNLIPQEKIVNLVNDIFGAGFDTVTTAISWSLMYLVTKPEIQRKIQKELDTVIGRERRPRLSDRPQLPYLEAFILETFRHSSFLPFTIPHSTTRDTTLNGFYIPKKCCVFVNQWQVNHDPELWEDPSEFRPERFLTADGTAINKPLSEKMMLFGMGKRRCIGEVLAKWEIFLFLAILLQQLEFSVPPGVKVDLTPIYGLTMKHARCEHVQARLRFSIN

Cytochrome P450 2C9 = Cytochrome P450 2C9 (Homo sapiens, UniProt P11712); test: Inhibition of CPY2C9 at >40 uM
Rattus norvegicus [7] = test: Wake promoting activity in Sprague-Dawley rat assessed as decrease in non-rapid eye movement sleep at 10 mg/kg, sc; format: functional, organism-based; parameters: dose 10 mg/kg
In short: (§1)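 Male adult Sprague-Dawley rats chronically implanted with EEG/EMG electrodes, given 10 mg/kg s.c. or saline vehicle 2 h after light-phase onset. Recording for 8 h, visually scored in 10 s epochs as wake, NREM or REM. Time per 1 h interval as % of recording time; n = 5 animals; vehicle vs compound by paired t-test.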

Cytochrome P450 2C19 = Cytochrome P450 2C19 (Homo sapiens, UniProt P33261); test: Inhibition of CPY2C19 at >40 uM
Cytochrome P450 2D6 = Cytochrome P450 2D6 (Homo sapiens, UniProt P10635); test: Inhibition of CPY2D6 at >40 uM
Cytochrome P450 3A4 = Cytochrome P450 3A4 (Homo sapiens, UniProt P08684); test: Inhibition of CPY3A4 at >40 uM
[8] = Oral bioavailability in rat; format: ADME, organism-based; details: in vivo
Histamine H3 receptor [9] = biological target: T2, Histamine H3 receptor; test: Antagonist activity at rat H3 receptor expressed in SK-N-MC cells assessed as inhibition of forskolin-stimulated cAMP accumulation treated 10 min before histamine challenge; format: functional, cell-based; details: read-out: pA2 (converted)
Rattus norvegicus [10] = test: Wake promoting activity in Sprague-Dawley rat assessed as effect on rapid eye movement sleep at 10 mg/kg, sc; format: functional, organism-based; parameters: dose 10 mg/kg; in short: as §1
[11] = Half life in po dosed rat; format: ADME, organism-based; details: in vivo

T1 sequence (Q9Y5N1 whole entry): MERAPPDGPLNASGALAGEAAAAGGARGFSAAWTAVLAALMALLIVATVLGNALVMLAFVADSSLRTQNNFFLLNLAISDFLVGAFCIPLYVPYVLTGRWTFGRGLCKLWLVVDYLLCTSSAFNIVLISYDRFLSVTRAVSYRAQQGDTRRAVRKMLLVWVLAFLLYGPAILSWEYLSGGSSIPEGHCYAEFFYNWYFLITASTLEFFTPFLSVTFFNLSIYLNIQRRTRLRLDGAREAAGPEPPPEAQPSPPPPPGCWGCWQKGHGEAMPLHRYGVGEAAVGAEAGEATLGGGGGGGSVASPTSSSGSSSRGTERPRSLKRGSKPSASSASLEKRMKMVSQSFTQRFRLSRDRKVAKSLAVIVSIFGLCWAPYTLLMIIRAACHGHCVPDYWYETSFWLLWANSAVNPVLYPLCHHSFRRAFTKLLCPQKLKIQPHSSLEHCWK
T3 sequence (Q12809 whole entry): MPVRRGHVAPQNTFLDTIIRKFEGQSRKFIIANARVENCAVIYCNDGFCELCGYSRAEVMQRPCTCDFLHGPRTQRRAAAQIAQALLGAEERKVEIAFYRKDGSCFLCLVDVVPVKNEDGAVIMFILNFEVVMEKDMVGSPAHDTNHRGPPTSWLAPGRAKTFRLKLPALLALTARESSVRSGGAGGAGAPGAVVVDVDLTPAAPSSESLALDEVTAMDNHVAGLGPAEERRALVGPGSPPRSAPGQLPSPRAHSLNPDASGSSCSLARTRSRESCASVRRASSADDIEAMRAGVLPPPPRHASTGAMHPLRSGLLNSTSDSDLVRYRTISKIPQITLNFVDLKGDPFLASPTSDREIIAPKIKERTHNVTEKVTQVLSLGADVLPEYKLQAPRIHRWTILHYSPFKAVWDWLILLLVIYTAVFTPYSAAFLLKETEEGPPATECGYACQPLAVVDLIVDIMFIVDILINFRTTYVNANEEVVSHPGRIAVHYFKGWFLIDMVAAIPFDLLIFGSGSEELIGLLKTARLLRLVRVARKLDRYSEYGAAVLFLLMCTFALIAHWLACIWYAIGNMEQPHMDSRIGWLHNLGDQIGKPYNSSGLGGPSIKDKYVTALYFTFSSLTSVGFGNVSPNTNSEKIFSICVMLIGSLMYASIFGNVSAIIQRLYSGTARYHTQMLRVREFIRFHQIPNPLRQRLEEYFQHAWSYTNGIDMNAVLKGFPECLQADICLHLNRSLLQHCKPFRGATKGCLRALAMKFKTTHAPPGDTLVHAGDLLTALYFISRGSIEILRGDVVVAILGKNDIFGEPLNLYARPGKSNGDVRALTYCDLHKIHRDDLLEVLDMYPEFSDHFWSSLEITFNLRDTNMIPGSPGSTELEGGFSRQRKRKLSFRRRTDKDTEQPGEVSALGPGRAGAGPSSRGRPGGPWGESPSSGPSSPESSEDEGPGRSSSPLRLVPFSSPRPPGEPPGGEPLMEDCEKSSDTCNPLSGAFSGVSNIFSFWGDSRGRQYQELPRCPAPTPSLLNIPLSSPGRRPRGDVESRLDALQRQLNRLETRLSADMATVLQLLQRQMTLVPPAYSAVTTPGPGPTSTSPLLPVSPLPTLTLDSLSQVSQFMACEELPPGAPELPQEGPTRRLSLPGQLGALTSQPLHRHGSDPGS
T2 sequence (Q9QYN8 whole entry): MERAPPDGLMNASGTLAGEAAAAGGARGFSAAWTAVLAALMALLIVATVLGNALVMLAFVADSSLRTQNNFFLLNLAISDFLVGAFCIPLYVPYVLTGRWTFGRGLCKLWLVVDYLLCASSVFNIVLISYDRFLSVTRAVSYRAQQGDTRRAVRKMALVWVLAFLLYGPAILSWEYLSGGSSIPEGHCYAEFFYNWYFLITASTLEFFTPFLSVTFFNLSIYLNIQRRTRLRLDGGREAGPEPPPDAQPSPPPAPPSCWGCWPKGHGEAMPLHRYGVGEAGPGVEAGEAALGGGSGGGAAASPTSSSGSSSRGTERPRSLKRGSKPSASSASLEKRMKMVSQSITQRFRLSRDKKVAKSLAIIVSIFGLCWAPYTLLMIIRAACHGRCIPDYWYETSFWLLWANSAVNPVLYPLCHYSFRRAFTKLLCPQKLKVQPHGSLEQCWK
Sequence of Cytochrome P450 3A4 (P08684 whole entry): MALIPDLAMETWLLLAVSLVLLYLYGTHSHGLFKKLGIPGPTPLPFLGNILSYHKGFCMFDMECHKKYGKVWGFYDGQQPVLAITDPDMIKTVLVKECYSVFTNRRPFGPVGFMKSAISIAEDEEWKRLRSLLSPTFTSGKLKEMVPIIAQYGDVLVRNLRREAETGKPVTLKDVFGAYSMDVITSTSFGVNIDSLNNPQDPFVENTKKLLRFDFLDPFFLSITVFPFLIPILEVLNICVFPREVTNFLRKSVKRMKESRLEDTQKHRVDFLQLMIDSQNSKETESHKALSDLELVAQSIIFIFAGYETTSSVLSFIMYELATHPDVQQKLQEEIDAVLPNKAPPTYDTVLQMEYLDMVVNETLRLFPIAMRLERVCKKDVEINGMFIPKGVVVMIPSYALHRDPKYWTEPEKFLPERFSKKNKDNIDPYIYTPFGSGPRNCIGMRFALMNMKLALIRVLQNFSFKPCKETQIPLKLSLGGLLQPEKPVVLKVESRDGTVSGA
Sequence of Histamine H1 receptor (P35367 whole entry): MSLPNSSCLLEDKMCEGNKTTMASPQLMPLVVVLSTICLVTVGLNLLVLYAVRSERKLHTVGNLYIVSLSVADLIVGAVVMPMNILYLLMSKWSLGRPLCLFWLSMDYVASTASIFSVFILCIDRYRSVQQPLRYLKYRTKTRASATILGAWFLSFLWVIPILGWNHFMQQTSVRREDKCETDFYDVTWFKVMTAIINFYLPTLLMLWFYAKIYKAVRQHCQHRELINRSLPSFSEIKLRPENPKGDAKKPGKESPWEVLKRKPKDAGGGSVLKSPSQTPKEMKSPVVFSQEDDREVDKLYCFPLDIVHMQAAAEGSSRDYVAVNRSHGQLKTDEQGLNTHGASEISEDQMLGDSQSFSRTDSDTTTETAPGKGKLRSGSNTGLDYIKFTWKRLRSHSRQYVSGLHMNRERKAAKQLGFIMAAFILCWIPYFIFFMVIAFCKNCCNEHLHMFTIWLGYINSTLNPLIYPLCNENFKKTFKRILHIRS
Sequence of Cytochrome P450 2C9 (P11712 whole entry): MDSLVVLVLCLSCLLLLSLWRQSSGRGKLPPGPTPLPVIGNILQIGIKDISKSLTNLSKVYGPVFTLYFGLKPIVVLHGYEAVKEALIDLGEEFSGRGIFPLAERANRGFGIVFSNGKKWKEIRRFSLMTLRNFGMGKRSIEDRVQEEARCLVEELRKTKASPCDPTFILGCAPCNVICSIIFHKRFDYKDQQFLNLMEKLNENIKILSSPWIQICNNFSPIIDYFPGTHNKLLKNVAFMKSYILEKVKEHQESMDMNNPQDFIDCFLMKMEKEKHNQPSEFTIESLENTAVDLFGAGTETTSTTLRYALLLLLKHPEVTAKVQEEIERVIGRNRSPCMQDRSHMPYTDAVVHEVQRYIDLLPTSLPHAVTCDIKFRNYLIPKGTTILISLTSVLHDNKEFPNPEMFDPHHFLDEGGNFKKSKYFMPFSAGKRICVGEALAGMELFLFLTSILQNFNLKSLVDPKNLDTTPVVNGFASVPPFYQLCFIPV
Sequence of Cytochrome P450 2D6 (P10635 whole entry): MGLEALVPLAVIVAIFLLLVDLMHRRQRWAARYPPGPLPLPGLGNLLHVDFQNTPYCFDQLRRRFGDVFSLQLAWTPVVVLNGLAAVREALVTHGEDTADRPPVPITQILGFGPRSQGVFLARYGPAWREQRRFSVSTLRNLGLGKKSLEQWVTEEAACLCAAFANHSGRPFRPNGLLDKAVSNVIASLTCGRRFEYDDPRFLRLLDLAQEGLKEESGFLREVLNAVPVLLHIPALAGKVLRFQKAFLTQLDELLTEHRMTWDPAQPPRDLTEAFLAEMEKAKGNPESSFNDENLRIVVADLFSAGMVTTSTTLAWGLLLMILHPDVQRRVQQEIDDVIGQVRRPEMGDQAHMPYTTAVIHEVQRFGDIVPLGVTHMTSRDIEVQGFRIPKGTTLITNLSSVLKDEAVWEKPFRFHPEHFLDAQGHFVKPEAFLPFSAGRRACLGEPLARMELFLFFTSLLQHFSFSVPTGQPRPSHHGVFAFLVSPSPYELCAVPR
Sequence of Histamine H4 receptor (Q9H3N8 whole entry): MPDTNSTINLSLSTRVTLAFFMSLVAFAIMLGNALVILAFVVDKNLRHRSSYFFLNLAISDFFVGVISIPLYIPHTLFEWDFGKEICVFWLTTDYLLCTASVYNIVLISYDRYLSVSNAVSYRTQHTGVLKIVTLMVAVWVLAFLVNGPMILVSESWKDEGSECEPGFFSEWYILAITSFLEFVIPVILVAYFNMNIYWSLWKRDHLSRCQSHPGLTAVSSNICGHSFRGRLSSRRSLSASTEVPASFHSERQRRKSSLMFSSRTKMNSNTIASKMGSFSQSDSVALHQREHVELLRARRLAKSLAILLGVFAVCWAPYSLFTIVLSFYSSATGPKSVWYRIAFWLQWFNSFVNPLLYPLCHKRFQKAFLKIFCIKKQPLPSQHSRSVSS
Sequence of Cytochrome P450 2C19 (P33261 whole entry): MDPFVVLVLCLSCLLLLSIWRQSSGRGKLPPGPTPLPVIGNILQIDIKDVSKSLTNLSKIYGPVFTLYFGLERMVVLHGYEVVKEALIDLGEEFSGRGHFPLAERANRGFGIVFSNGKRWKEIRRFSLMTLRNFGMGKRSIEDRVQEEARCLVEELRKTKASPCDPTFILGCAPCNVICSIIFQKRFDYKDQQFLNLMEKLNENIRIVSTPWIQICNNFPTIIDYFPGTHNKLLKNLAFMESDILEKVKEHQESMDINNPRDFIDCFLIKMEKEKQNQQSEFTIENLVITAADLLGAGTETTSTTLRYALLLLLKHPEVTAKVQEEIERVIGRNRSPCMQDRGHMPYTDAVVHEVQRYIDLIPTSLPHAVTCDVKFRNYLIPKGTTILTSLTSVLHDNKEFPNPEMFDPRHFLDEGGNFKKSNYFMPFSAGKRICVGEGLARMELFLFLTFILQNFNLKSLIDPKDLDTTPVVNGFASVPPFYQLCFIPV

| Compound | Ki (Histamine H3 receptor [1]) | other results |
| --- | --- | --- |
| C(#Cc1ccc(CN2CCC(Cc3ccccc3)CC2)cc1)CCN1CCCCC1 | 3.47 nM |  |
| C(#Cc1ccc(CN2CCCCC2)cc1)CCN1CCCC1 | 0.676 nM |  |
| NC(=O)C1CCN(Cc2cccc(C#CCCN3CCCCC3)c2)CC1 | 0.55 nM |  |
| OC1CCN(Cc2ccc(C#CCCN3CCCCC3)cc2)CC1 | 0.891 nM |  |
| C(#Cc1ccc(CN2CCCCC2)cc1)CCN1CCSCC1 | 3.8 nM |  |
| C(#Cc1ccc(CN2CCOCC2)cc1)CCN1CCCCC1 | 1.74 nM | Kb (Histamine H3 receptor [2]): 3.24 nM |
| C(#Cc1ccc(CN2CCN(Cc3ccccc3)CC2)cc1)CCN1CCCCC1 | 1.91 nM |  |
| CN1CCN(CCC#Cc2ccc(CN3CCCCC3)cc2)CC1 | 5.25 nM |  |
| C(#Cc1cccc(CN2CCOCC2)c1)CCN1CCCCC1 |  | ED50 (Rattus norvegicus [3]): 6.5 mg/kg; Ki (Histamine H3 receptor [4]): 7.08 nM; Ki (Histamine H1 receptor): > 10000 nM; Ki (Histamine H4 receptor): > 10000 nM; inhibition at 10 µM (hERG (KCNH2) [5]): 13.7%; inhibition at 3 µM (hERG (KCNH2) [6]): 8.3%; inhibition (INH) (Cytochrome P450 1A2): Not Active; inhibition (INH) (Cytochrome P450 2C9): Not Active; Activity (Rattus norvegicus [7]): Active; inhibition (INH) (Cytochrome P450 2C19): Not Active; inhibition (INH) (Cytochrome P450 2D6): Not Active; inhibition (INH) (Cytochrome P450 3A4): Not Active; bioavailability [8]: 11%; Kb (Histamine H3 receptor [9]): 4.68 nM; Activity (Rattus norvegicus [10]): inactive; half-life [11]: 1.5 h |
| C(#Cc1ccccc1CN1CCCCC1)CCN1CCCCC1 | 83.2 nM |  |
| CC(C)N1CCN(Cc2ccc(C#CCCN3CCCCC3)cc2)CC1 | 0.871 nM |  |
| C(#Cc1cccc(CN2CCCC2)c1)CCN1CCCCC1 | 81.3 nM |  |
| CN(C)Cc1ccc(C#CCCN2CCCCC2)cc1 | 0.912 nM |  |
| CCN(CC)CCC#Cc1ccc(CN2CCCCC2)cc1 | 1.35 nM |  |
| C(#Cc1cccc(CN2CCCCC2)c1)CCN1CCCCC1 | 0.776 nM | Kb (Histamine H3 receptor [2]): 0.0813 nM |
| C(#Cc1cccc(CN2CCCCC2)c1)CCN1CCOCC1 | 14.5 nM |  |
| CN1CCN(Cc2cccc(C#CCCN3CCCCC3)c2)CC1 | 0.724 nM |  |
| C(#Cc1ccc(CN2CCCCC2)cc1)CCN1CCOCC1 | 5.01 nM |  |
| C(#Cc1ccc(CN2CCCC2)cc1)CCN1CCCCC1 | 0.617 nM |  |
| CN1CCN(Cc2ccc(C#CCCN3CCCCC3)cc2)CC1 | 0.977 nM |  |
| NC(=O)C1CCN(Cc2ccc(C#CCCN3CCCCC3)cc2)CC1 | 0.759 nM |  |
| C(#Cc1ccc(CN2CCCCC2)cc1)CCN1CCCCC1 | 0.513 nM | Kb (Histamine H3 receptor [2]): 0.148 nM |
